# Source: PubChem BioAssay (Sanford-Burnham Center for Chemical Genomics)
# A3A deaminase = human APOBEC3A DNA deaminase inhibition. recombinant A3A, FAM/TAMRA ssDNA deamination fluorescence. inhibition, % at 20 µM. actives 0.41% (n = 330,000). P31941. AID 493011;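 active = at least 40% inhibition at 20 µM here, with at most 30% in a related deaminase screen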;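 also: plate controls were A3A with DMSO for no effect and wells lacking A3A enzyme for full effect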
# Target sequence (P31941 whole entry, looked up): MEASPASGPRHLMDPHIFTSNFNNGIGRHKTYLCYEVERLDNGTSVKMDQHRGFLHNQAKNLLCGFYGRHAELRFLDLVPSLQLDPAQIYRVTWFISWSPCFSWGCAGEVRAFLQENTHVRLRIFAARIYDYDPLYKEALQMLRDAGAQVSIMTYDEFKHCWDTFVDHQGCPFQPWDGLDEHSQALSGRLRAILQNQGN
# HKDC1 inh = HKDC1 (human) hexokinase inhibition. recombinant HKDC1, G6PDH/diaphorase resazurin coupled fluorescence. Q2TB90. AID 493160. inhibition, % at 20 µM. actives 0.16% (n = 340,000);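 active = inhibition above about 35% when tested at 20 µM, limit read from the data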;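 also: plate controls were DMSO wells with enzyme for no effect and DMSO wells lacking enzyme for full effect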
#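 Test system: Recombinant HKDC1 (HK5) hexokinase enzyme, produced in-house | Input: HKDC1 at 5 µg/mL | Buffer or medium: Tris pH 8.0 buffer with MgCl2, Tween-20, BSA, BME | Schedule: 90 min reaction incubation at room temperature, dark | Technique: Resazurin-to-resorufin fluorescence via G6PDH and diaphorase coupling, 525/613 nm | Controls: DMSO wells with and without enzyme mix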
# iPSC survival up = increases survival of single human iPS cells | actives 0.044% (n = 360,000) | AID 602274 | hiPSC single-cell survival, ATPlite luminescence; 100% = ROCK inhibitor wells, 0% = DMSO | survival enhancement, % at 20 µM; in the data active = survival enhancement above about 18%;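 also: cells exposed to compounds for 16 hours before the ATP read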
# PfGluPho inh = PfG6PD (Plasmodium falciparum) enzyme inhibition. PfGluPho enzyme, NADPH resazurin-diaphorase fluorescence. AID 504690. inhibition, % at 20 µM. actives 0.78% (n = 350,000);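 active = inhibition reaching at least a set limit at 20 µM in the primary screen, cut at about 59% in these data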;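 also: 0% = DMSO wells with substrate and 100% = DMSO wells lacking glucose-6-phosphate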
# APOBEC3G inh = inhibitors of human APOBEC3G DNA deaminase | Q9HC16 | recombinant A3G, ssDNA deamination FAM/TAMRA fluorescence | inhibition, % at 20 µM | actives 0.28% (n = 330,000) | AID 493012;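 active = inhibition of at least 40% at 20 µM, with no more than 30% in the related APOBEC3A deaminase screen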;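 also: plate controls were DMSO wells with A3G for no effect and wells lacking A3G enzyme for full effect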
# Target sequence (Q9HC16 whole entry, looked up): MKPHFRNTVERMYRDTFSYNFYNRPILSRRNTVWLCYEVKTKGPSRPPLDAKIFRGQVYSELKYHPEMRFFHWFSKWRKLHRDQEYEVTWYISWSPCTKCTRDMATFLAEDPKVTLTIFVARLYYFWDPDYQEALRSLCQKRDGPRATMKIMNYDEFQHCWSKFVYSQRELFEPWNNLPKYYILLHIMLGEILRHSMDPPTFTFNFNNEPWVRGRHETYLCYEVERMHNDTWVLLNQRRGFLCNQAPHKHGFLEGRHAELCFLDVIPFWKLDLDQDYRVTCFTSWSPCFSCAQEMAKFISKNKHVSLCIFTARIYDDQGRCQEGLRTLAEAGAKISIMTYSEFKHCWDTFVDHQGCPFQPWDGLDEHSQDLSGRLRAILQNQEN
# PfG6PD confirm = PfG6PD inhibition, single-dose confirmed | shares compounds with PfGluPho inh | recombinant PfGluPho, NADPH-diaphorase-resazurin fluorescence | inhibition, % at 20 µM | actives 34% (n = 2,400) | AID 504753;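 active = inhibition of at least 50% at 20 µM in any single replicate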;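 also: 0% = DMSO with substrate and 100% = DMSO lacking glucose-6-phosphate substrate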
# Diaphorase 10uM = inhibits diaphorase or oxidizes, flagging false PfG6PD hits. shares compounds with PfGluPho inh. diaphorase-coupled resazurin reduction, fluorescence, NADPH 10 uM. inhibition, % at 20 µM. actives 39% (n = 820). AID 504862;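 active = average inhibition reaching 50% or more with the compound at 20 µM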;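 also: resorufin red fluorescence formed as diaphorase reduces resazurin using NADPH; 0% = DMSO with enzyme and 100% = DMSO without enzyme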
# Diaphorase 30uM = inhibits diaphorase or oxidizes, flagging false PfG6PD hits; Diaphorase/resazurin coupled assay, resorufin fluorescence, 30 uM NADPH; actives 29% (n = 820); AID 504863; inhibition, % at 20 µM; shares compounds with PfGluPho inh;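 active = inhibition averaging 50% or more, tested at 20 µM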;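 also: 0% = DMSO with enzyme and 100% = DMSO wells lacking diaphorase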
# An asterisk follows results filed as active; . = no result given. Hits are enriched below; roughly 1.4% of the tested compounds scored in any of these assays.
SMILES,A3A deaminase,HKDC1 inh,iPSC survival up,PfGluPho inh,APOBEC3G inh,PfG6PD confirm,others
CN(C(=S)Nc1ccc(SC(F)F)cc1)c1ccc(O)cc1,-1,4,-1,70*,27,-17,
CN1C2CCC1CC(NS(=O)(=O)c1ccc(C#N)cc1)C2 (stereo not drawn),2,-5,0,-16,-3,.,
COc1cc(CNc2ccc3[nH]c(=O)[nH]c3c2)ccc1OCc1ccccc1,-2,10,-1,65*,1,50*,Diaphorase 10uM=0;Diaphorase 30uM=1
COc1ccc(NC(=O)c2ccc(N3C(=O)C4CC=C(Cl)CC4C3=O)cc2)cc1 (stereo not drawn),0,3,0,-3,2,.,
COc1cc(C2Nc3ccc4ncccc4c3C3=C2C(=O)CCC3)cc(OC)c1O (stereo not drawn),-3,15,-2,69*,3,29,
CN(CC(=O)Nc1c(Cl)cccc1Cl)C(=O)CCC(=O)c1ccccc1,-1,-5,0,-6,-7,.,
Cc1ccc(Nc2cc(C)c(O)c(C)c2)cc1,1,29,0,107*,2,69*,Diaphorase 10uM=62*;Diaphorase 30uM=28
CCCc1cc(=O)[nH]c(SCC(=O)NC2CCCc3ccccc32)n1 (stereo not drawn),0,2,0,64*,-3,29,
COc1cc(OC)c(C2CC(=O)N3CN(c4ccccc4)CSC3=C2C#N)cc1OC (stereo not drawn),-4,5,-1,81*,25,58*,Diaphorase 10uM=-5;Diaphorase 30uM=-3
CCNc1ccccc1CP(=O)(c1ccccc1)c1ccccc1O (stereo not drawn),0,23,.,81*,31,87*,Diaphorase 10uM=44;Diaphorase 30uM=23
CCC(NC(C)C)C(O)c1ccc(O)c(O)c1 (stereo not drawn),-6,11,1,33,-4,.,
OCCCNc1c2c(nc3cc(-c4ccc(Cl)cc4)nn13)CCC2,-1,-3,-1,70*,-7,45,
CC(C)C1=CC(=NS(=O)(=O)c2cccc([N+](=O)[O-])c2)C=C(C(C)C)C1=O,-1,17,-2,78*,-2,0,
Cc1cc(C)cc(Nc2nc(-c3ccc(S(=O)(=O)N4CCCC4)cc3)cs2)c1,-2,4,-2,56,-6,.,
Cc1ccc(/C=[N+](\[O-])c2ccc(N(C)C)cc2)c2nsnc12,0,2,-5,64*,-1,1,
COc1ccc(S(=O)(=O)N(CC(=O)NC(C)C)Cc2ccccc2)cc1,5,-9,1,10,-1,.,
CCN1CCN(c2nc3c(c(=O)[nH]c(=O)n3C)n2Cc2cccc(C)c2)CC1,.,.,6,-11,.,.,
C/C(=N\Nc1cccc(Cl)c1)c1ccncc1,-7,1,1,78*,-3,33,
CCN(CC)S(=O)(=O)c1ccc2c(c1)nc(CCC(=O)Nc1ccc(N3CCOCC3)cc1)n2C,-3,5,-1,14,-7,.,
Cc1ccc(NS(=O)(=O)c2ccc3c(c2)CC(=O)N3)cc1F,-4,7,-2,-7,-7,.,
CN(C)c1cccc2c1c(NC(=O)Nc1ccc(F)cc1F)nn2C,-3,9,-1,34,-5,.,
COc1cccc(CNc2ccc3[nH]c(=O)[nH]c3c2)c1OCc1ccccc1Cl,17,15,0,65*,0,50*,Diaphorase 10uM=-3;Diaphorase 30uM=0
Cc1nc(SCCC(=O)O)c2ccccc2n1,3,-3,6,-25,-2,.,
C=CCN=c1scc(-c2ccco2)n1/N=C/c1ccc(O)c(O)c1O,30,22,-1,73*,21,48*,Diaphorase 10uM=-2;Diaphorase 30uM=15
O=C(Nc1nnc(CSCc2ccc(F)cc2)s1)c1cccc([N+](=O)[O-])c1,-8,-3,-1,73*,-9,44,
SMILES,A3A deaminase,HKDC1 inh,iPSC survival up,PfGluPho inh,APOBEC3G inh,PfG6PD confirm,others
Cc1ccccc1OCC(=O)NCC(=O)OCC(=O)c1ccc([N+](=O)[O-])cc1,-3,-1,0,70*,6,52*,Diaphorase 10uM=-7;Diaphorase 30uM=-22
Cc1ccc(S(=O)(=O)Nc2ccc(Nc3ccccc3)cc2)cc1,0,-1,0,-4,-3,.,
O=C1C(Cl)=C(N2CCCCCC2)C(=O)N1c1ccc(Cl)cc1,-2,-1,1,-10,-2,.,
COC(=O)[C@@H](NCc1cccc(CN([C@H](C(=O)OC)C(C)C)S(C)(=O)=O)c1)C(C)C,-3,-3,1,-4,-12,.,
COc1ccccc1N1CSC2=C(C#N)C(c3ccc(SC)cc3)CC(=O)N2C1 (stereo not drawn),22,32,-1,67*,38,52*,Diaphorase 10uM=-6;Diaphorase 30uM=-4
CC(C)(C)N(Cc1ccccc1)C(=O)CN1C(=O)c2ccccc2C1=O,-3,-4,-1,-4,-9,.,
CCN(CC)c1ccc(NC(=O)COc2ccccc2C#N)cc1S(=O)(=O)Nc1ccccc1OC,4,-20,0,69*,25,32,
Cc1ccc(Cc2c(-c3ccc(C)cc3)nc3ccc(Cl)cn23)cc1,.,.,3,77*,.,-10,
CC(=O)N1CCN(c2ccccc2NC(=O)c2ccco2)CC1,-3,1,0,11,5,.,
Cc1cc(C)c(C)c(S(=O)(=O)N2CCNC(=O)C2)c1C,.,.,-1,-27,.,.,
O=C(NCC1COc2ccccc2O1)c1ccc(F)c(S(=O)(=O)N2CCOCC2)c1 (stereo not drawn),0,-3,1,-13,-4,.,
COc1ccccc1-n1c(SC)nc2c(sc(=S)n2-c2ccccc2)c1=O,-3,-2,0,-5,-7,.,
COc1ccc(C(C)(O)c2nc(-c3ccc4ccccc4c3)cs2)cc1 (stereo not drawn),.,.,-1,.,.,.,
COc1ccccc1N1CCN(C2CCCN(C(=O)c3ccccn3)C2)CC1 (stereo not drawn),-3,-3,-1,4,-4,.,
COc1ccc(Br)cc1CNc1ccc(O)cc1,-3,13,-2,68*,8,38,
COc1ccc(C2CC(=O)N3C(=C2C#N)SCC3(O)c2ccccc2)cc1 (stereo not drawn),-3,-10,9,14,-8,.,
Cn1cnnc1SCC(=O)Nc1ccc(N2CCCCC2)cc1,-3,-2,-2,13,-6,.,
O=C(CSc1nnc(NC2CCCCC2)s1)Nc1ccc2c(c1)C(=O)c1ccccc1C2=O,0,-1,-1,2,4,.,
CCOC(=O)c1c(OCC)[nH]c2c1cc(O)c1ccccc12,2,27,2,69*,-4,49*,Diaphorase 10uM=21;Diaphorase 30uM=25
Nc1ccc(C(=O)OCc2nc3cc4ccccc4cc3[nH]2)cc1,-5,-6,-3,63*,-8,27,
O=C(CNC(=O)c1cccs1)NCC(=O)OCC(=O)c1ccc([N+](=O)[O-])cc1,1,14,1,67*,-1,63*,Diaphorase 10uM=3;Diaphorase 30uM=-2
Cn1c2ccccc2c(=O)c2cc(C#CC3(O)CCCCC3)ccc21,-1,2,-4,62*,-6,35,
